Hits are enriched below; roughly 1.9% of the tested compounds scored in any of these assays.
MBD2 DNA inh: inhibitors of MBD2 binding to methylated DNA, primary screen, biochemical, TR-FRET, DNA-binding domain, human. MBD2 binding to methylated oligonucleotide. inhibition, % at 4.4 µM. Methyl-CpG-binding domain protein 2 (Homo sapiens), Q9UBB5. AID 686964, 2013. 0.31% of 370,000 active; in the data active = inhibition above about 13%
Rin1-Abl PPI inh: inhibitors of Rin1-Abl protein binding, primary screen, biochemical, TR-FRET. Tyrosine-protein kinase ABL1 (Homo sapiens) + Ras and Rab interactor 1 (Homo sapiens), …. inhibition, % at 7.35 µM. 0.4% of 360,000 active; in the data active = inhibition above about 5%, passing the limit was not always enough
UHRF1 MBD2 ctr: UHRF1 methylated DNA binding inhibitors, primary screen, counter-screen for MBD2 inhibitor project, biochemical, TR-FRET, human UHRF1, single concentration; UHRF1 binding to methylated oligo; E3 ubiquitin-protein ligase UHRF1 (Homo sapiens), Q96T88; inhibition, % at 4.4 µM; 0.75% of 370,000 active; AID 687016, 2013; in the data active = inhibition above about 21%;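 note: UHRF1 SRA domain binding a hemimethylated CpG hairpin DNA probe; 0% = median of test compound wells and 100% = reference inhibitor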
TDP2 absorb: human TDP2 enzyme inhibitors, primary screen, biochemical, epi absorbance, recombinant enzyme; Tyrosyl-DNA phosphodiesterase 2 (Homo sapiens), O95551; T5PNP hydrolysis, p-nitrophenol absorbance 415 nm; inhibition, % at 12.8 µM; 0.34% of 370,000 active; AID 720702, 2013;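 active = inhibition above the mean of all tested compounds plus 3 SD, set per campaign, cut at about 25% in these data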;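 note: 0% = DMSO with enzyme and 100% = buffer with substrate but no TDP2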
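System – recombinant human TDP2 · Quantity – TDP2 enzyme at 120 nM final · Doses – single concentration, 12.8 µM nominal, with 1% DMSO · Incubation – 2 h at 37 °C · Measured by – epi absorbance of p-nitrophenol freed from T5PNP by hydrolysis · Read-out – % inhibition relative to enzyme-containing and enzyme-free wells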
LEDGF integ inh: blockers of LEDGF/p75-dependent integrase strand transfer – biochemical, TR-FRET, high throughput, primary screen; inhibition, % at 3.7 µM; 0.64% of 370,000 active; HIV-1 integrase (with human LEDGF/p75); TR-FRET IN-LEDGF/p75 DNA integration, Eu/Cy5;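 active = inhibition above the screen-wide mean plus 3 SD, cut at about 13% in these data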;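 note: signal is the Cy5 over europium emission ratio at 671 and 618 nm; 0% = plate median of compound wells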
IN multimer up: HIV-1 IN multimer formation enhancers, counter-screen for LEDGF/p75 integration inhibitor project, biochemical, TR-FRET; TR-FRET HIV-1 integrase multimerization; shares compounds with LEDGF integ inh; activation, % at 7.7 µM; 17% of 2,000 active; in the data active = activation above about 8.9%
TR-FRET interf: TR-FRET optical interference artefacts, confirmation, artefact control for LEDGF/p75-dependent integration inhibitor project, biochemical, HIV-1 IN multimerization. shares compounds with LEDGF integ inh. TR-FRET optical interference counterscreen. inhibition, % at 7.7 µM. 2,000 tested, under 10 active. AID 1053135, 2014;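 active = inhibition above the mean over all tested compounds plus 3 SD, which no compound reached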;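 note: 0% = integrase with antibodies and DMSO and 100% = antibodies without integrase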
LEDGF integ conf: inhibitors of HIV-1 IN-LEDGF/p75 DNA integration, confirmation, biochemical, TR-FRET; inhibition, % at 3.7 µM; TR-FRET LEDGF/p75-dependent HIV-1 integration; shares compounds with LEDGF integ inh; 36% of 2,000 active; in the data active = inhibition above about 14%
Active calls of the source: *; . = not tested or not shown.

SMILES | MBD2 DNA inh | Rin1-Abl PPI inh | UHRF1 MBD2 ctr | TDP2 absorb | LEDGF integ inh | IN multimer up | TR-FRET interf | LEDGF integ conf
COc1ccc(-c2csc3nc(C(C)(C)C)oc(=O)c23)cc1OC | -2.9 | -1.3 | 4.4 | 1.0 | 16.5* | 7.4 | -27.2 | 7.8
c1ccc(Nc2nc(-c3ccccn3)cs2)cc1 | -5.9 | -1.6 | 1.1 | -7.5 | 9.7 | . | . | .
COc1ccccc1CN[C@@H]1CC[C@@]23CCCN2C(=O)CCC[C@H]3C1 | 4.4 | . | 1.8 | 9.4 | -1.4 | . | . | .
C[C@@H]1C[C@@H]2O[C@H]2CCCCC(=O)Cc2cc(O)cc(O)c2C(=O)O1 | 3.3 | . | 2.5 | -3.6 | 1.9 | . | . | .
CCCc1cnc(Nc2nc(C(N)Cc3ccc(OC)cc3)cs2)nc1 (configuration not stated) | 5.5 | 1.7 | 0.5 | -11.8 | 13.4* | -0.7 | 3.5 | -7.7
Oc1ccc(N=Nc2ccccc2-c2nn[nH]n2)c(O)c1 | -4.5 | -2.6 | -4.1 | 17.2 | 19.3* | 17.9* | -63.6 | 8.9
Cn1nc(C(C)(C)C)cc1N1C(=O)CCC1(C)C(=O)NCc1ccccc1 (configuration not stated) | 3.5 | 0.4 | 1.0 | -0.1 | -1.4 | . | . | .
CCCCCCCCN1C(=O)[C@@H](CC(=O)N2CCC(c3ccccc3)CC2)C[C@@]2(C(=O)OC)C1=C[C@H](C(C)C)O[C@@H]2C1CC1 | 0.5 | . | -0.1 | 1.5 | 0.3 | . | . | .
COc1ccc(C#CCN(Cc2ccc(OC)cc2OC)C(N)=NC(=O)CCc2ccccc2)cc1 | 0.4 | . | -0.4 | -5.1 | 4.7 | . | . | .
O=C1NC(=O)C(c2ccccc2[N+](=O)[O-])=C1Nc1ccc(O)c(Cl)c1 | -10.6 | 1.1 | -4.0 | 17.8 | 25.8* | 5.4 | -19.3 | 1.2
O=C(O)c1cccc(-n2cccc2/C=C/[N+](=O)[O-])c1 | 21.3* | 6.2 | 73.5* | 12.5 | 36.2* | 13.9* | -70.1 | 40.4*
COC(=O)c1ccc2nc(-c3ccc(F)cc3)c(Cc3ccccc3C(F)(F)F)n2c1 | -1.9 | . | 5.0 | -3.0 | 3.6 | . | . | .
CCCCSc1nc2c(cc1C#N)CCC2 | -6.1 | -3.1 | -5.1 | 8.3 | 1.4 | . | . | .
CCCCNC(=O)C[C@H]1C(=O)N(CCCOC)C2=CCCCC[C@]21C(=O)OC | 2.3 | . | -3.3 | 7.0 | 6.0 | . | . | .
CCc1nc2ccc(C(=O)NCc3cccs3)cn2c1N(CCC(C)C)CCN(C)C | -2.0 | -3.0 | -2.6 | -0.7 | 13.9* | 0.1 | -0.4 | 5.8
Oc1ccc2[nH]cc(-c3cccs3)c2c1-c1ccccc1 | -8.3 | . | -1.6 | 2.0 | 1.6 | . | . | .
N=c1c2c(-c3ccccc3)c(-c3ccccc3)n(Cc3ccccc3)c2ncn1C1CCOCC1 | -7.5 | . | -3.2 | -4.6 | 3.8 | . | . | .
O=C(CSc1nnc(-c2ccccc2)n1-c1ccccc1)Nc1ccc(Oc2ccccc2)cc1 | 0.3 | . | 0.1 | -7.0 | -2.4 | . | . | .
Cc1nn(C)c(C)c1/C=N/NC(=O)CCn1cc([N+](=O)[O-])cn1 | 5.6 | -0.7 | -0.1 | -5.0 | 14.9* | 0.0 | 0.1 | -0.9
CCOC(=O)c1cc2c(nc1NC(=S)Nc1ccccc1)CC(C)(C)OC2 | 0.2 | 0.0 | 1.1 | 8.2 | 17.9* | 1.5 | -7.7 | 3.4
Cc1ccc(-c2c(C(=O)O)c(C(=O)O)c3n2CSC3)cc1 | -4.2 | 1.3 | 2.0 | 8.9 | 13.9* | 0.2 | -0.6 | -4.6

Compound activity: PubChem BioAssay, The Scripps Research Institute Molecular Screening Center
